Data taken from ChEMBL document CHEMBL1135354, “Synthesis and activity of a novel class of tribasic macrocyclic antibiotics: the triamilides” (2002).
Converted amounts (≈) assume the structure as drawn.

What was measured:
Assay type in all cases: functional
Escherichia coli = test: In vitro minimum inhibitory concentration required to inhibit growth of Escherichia coli.
How it was run: (§1)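 Broth microdilution per NCCLS; E. coli 51A0150 (poultry lung) and P. multocida 59A0067 (turkey). Overnight BHI plate colonies suspended in saline to OD625 0.09 (0.5 McFarland), diluted 1:100 in BHI broth; final ~5×10^5 cfu/mL against 2-fold serial dilutions in BHI broth.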

Pasteurella multocida [1] = test: Effective dose required to inhibit Pasteurella multocida infection model in mouse by subcutaneous administration
How it was run: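 Mice infected intranasally with P. multocida (respiratory disease model); drug given subcutaneously 0.5 h post-infection at 5–80 mg/kg. ED50 derived from number of surviving mice 4 days after infection.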

Pasteurella multocida [2] = test: Minimum inhibitory concentration required to inhibit growth of Pasteurella multocida in vitro by microdilution method.; how it was run: as §1
[3] = Pasteurella multocida, sc, read-out: ED50
[4] = Pasteurella multocida, read-out: MIC

Row | MIC (Escherichia coli; Escherichia coli) | MIC (Pasteurella multocida [2]; [4]) | MIC (Escherichia coli) | MIC (Pasteurella multocida [2]) | SMILES | ED50 (Pasteurella multocida [1]; [3]) | ED50 (Pasteurella multocida [1])
1 | 6.25 µg/mL (≈ 8.18 µM) | 0.39 µg/mL (≈ 0.51 µM) | – | – | CC[C@H]1OC(=O)[C@H](C)[C@@H](O[C@H]2C[C@@](C)(OC)[C@@](O)(CN)[C@H](C)O2)[C@H](C)[C@@H](O[C@@H]2O[C@H](C)C[C@H](N(C)C)[C@H]2O)[C@](C)(O)C[C@@H](C)CN[C@H](C)[C@@H](O)[C@]1(C)O | 30 mg/kg | –
2 | 0.39 µg/mL (≈ 0.477 µM) | 0.1 µg/mL (≈ 0.122 µM) | – | – | CC[C@H]1OC(=O)[C@H](C)[C@@H](O[C@H]2C[C@@](C)(OC)[C@@](O)(CNCC3CC3)[C@H](C)O2)[C@H](C)[C@@H](O[C@@H]2O[C@H](C)C[C@H](N(C)C)[C@H]2O)[C@](C)(O)C[C@@H](C)CN[C@H](C)[C@@H](O)[C@]1(C)O | 5.7 mg/kg | –
3 | 0.39 µg/mL (≈ 0.484 µM) | 0.1 µg/mL (≈ 0.124 µM) | – | – | CCCNC[C@@]1(O)[C@H](C)O[C@@H](O[C@H]2[C@H](C)[C@@H](O[C@@H]3O[C@H](C)C[C@H](N(C)C)[C@H]3O)[C@](C)(O)C[C@@H](C)CN[C@H](C)[C@@H](O)[C@](C)(O)[C@@H](CC)OC(=O)[C@@H]2C)C[C@@]1(C)OC | 12 mg/kg | –
4 | 1.56 µg/mL (≈ 1.84 µM) | < 0.1 µg/mL | – | – | CC[C@H]1OC(=O)[C@H](C)[C@@H](O[C@H]2C[C@@](C)(OC)[C@@](O)(CNCC(F)(F)F)[C@H](C)O2)[C@H](C)[C@@H](O[C@@H]2O[C@H](C)C[C@H](N(C)C)[C@H]2O)[C@](C)(O)C[C@@H](C)CN[C@H](C)[C@@H](O)[C@]1(C)O | 46 mg/kg | –
5 | 0.39 µg/mL (≈ 0.476 µM) | < 0.1 µg/mL | – | – | CCCCNC[C@@]1(O)[C@H](C)O[C@@H](O[C@H]2[C@H](C)[C@@H](O[C@@H]3O[C@H](C)C[C@H](N(C)C)[C@H]3O)[C@](C)(O)C[C@@H](C)CN[C@H](C)[C@@H](O)[C@](C)(O)[C@@H](CC)OC(=O)[C@@H]2C)C[C@@]1(C)OC | 23 mg/kg | –
6 | – | – | 0.78 µg/mL (≈ 0.968 µM) | < 0.1 µg/mL | CC[C@H]1OC(=O)[C@H](C)[C@@H](O[C@H]2C[C@@](C)(OC)[C@@](O)(CN(C)CC)[C@H](C)O2)[C@H](C)[C@@H](O[C@@H]2O[C@H](C)C[C@H](N(C)C)[C@H]2O)[C@](C)(O)C[C@@H](C)CN[C@H](C)[C@@H](O)[C@]1(C)O (stereo in doubt; 8i) | – | 7.2 mg/kg
7 | 0.39 µg/mL (≈ 0.484 µM) | – | – | 0.1 µg/mL (≈ 0.124 µM) | CC[C@H]1OC(=O)[C@H](C)[C@@H](O[C@H]2C[C@@](C)(OC)[C@@](O)(CN(C)CC)[C@H](C)O2)[C@H](C)[C@@H](O[C@@H]2O[C@H](C)C[C@H](N(C)C)[C@H]2O)[C@](C)(O)C[C@@H](C)CN[C@H](C)[C@@H](O)[C@]1(C)O (stereo in doubt; 10g) | < 5 mg/kg | –

Further lines, the compound ahead of its results:

Row | SMILES | MIC (Escherichia coli; Escherichia coli) | MIC (Pasteurella multocida [2]; [4]) | MIC (Escherichia coli) | MIC (Pasteurella multocida [2]) | ED50 (Pasteurella multocida [1]; [3]) | ED50 (Pasteurella multocida [1])
8 | CC[C@H]1OC(=O)[C@H](C)[C@@H](O[C@H]2C[C@@](C)(OC)[C@](O)(CN(C)C)[C@H](C)O2)[C@H](C)[C@@H](O[C@@H]2O[C@H](C)C[C@H](N(C)C)[C@H]2O)[C@](C)(O)C[C@@H](C)CN[C@H](C)[C@@H](O)[C@]1(C)O | 0.39 µg/mL (≈ 0.492 µM) | 0.05 µg/mL (≈ 0.0631 µM) | – | – | 5.9 mg/kg | –
9 | CC[C@H]1OC(=O)[C@H](C)[C@@H](O[C@H]2C[C@@](C)(OC)[C@](O)(CSCCO)[C@H](C)O2)[C@H](C)[C@@H](O[C@@H]2O[C@H](C)C[C@H](N(C)C)[C@H]2O)[C@](C)(O)C[C@@H](C)CN[C@H](C)[C@@H](O)[C@]1(C)O | 25 µg/mL (≈ 30.3 µM) | 0.39 µg/mL (≈ 0.473 µM) | – | – | > 40 mg/kg | –
10 | CC[C@H]1OC(=O)[C@H](C)[C@@H](O[C@H]2C[C@@](C)(OC)[C@@](O)(CN(C)C)[C@H](C)O2)[C@H](C)[C@@H](O[C@@H]2O[C@H](C)C[C@H](N(C)C)[C@H]2O)[C@](C)(O)C[C@@H](C)CN[C@H](C)[C@@H](O)[C@]1(C)O | 0.39 µg/mL (≈ 0.492 µM) | < 0.1 µg/mL | – | – | 9.9 mg/kg | –
11 | CC[C@H]1OC(=O)[C@H](C)[C@@H](O[C@H]2C[C@@](C)(OC)[C@@](O)(CN3CCCCC3)[C@H](C)O2)[C@H](C)[C@@H](O[C@@H]2O[C@H](C)C[C@H](N(C)C)[C@H]2O)[C@](C)(O)C[C@@H](C)CN[C@H](C)[C@@H](O)[C@]1(C)O | 0.39 µg/mL (≈ 0.469 µM) | < 0.1 µg/mL | – | – | 40 mg/kg | –
12 | CC[C@H]1OC(=O)[C@H](C)[C@@H](O[C@H]2C[C@@](C)(OC)[C@@](O)(CNC3CC3)[C@H](C)O2)[C@H](C)[C@@H](O[C@@H]2O[C@H](C)C[C@H](N(C)C)[C@H]2O)[C@](C)(O)C[C@@H](C)CN[C@H](C)[C@@H](O)[C@]1(C)O | 0.2 µg/mL (≈ 0.249 µM) | 0.05 µg/mL (≈ 0.0622 µM) | – | – | 20 mg/kg | –
13 | CC[C@H]1OC(=O)[C@H](C)[C@@H](O[C@H]2C[C@@](C)(OC)[C@@](O)(Cn3ccnn3)[C@H](C)O2)[C@H](C)[C@@H](O[C@@H]2O[C@H](C)C[C@H](N(C)C)[C@H]2O)[C@](C)(O)C[C@@H](C)CN[C@H](C)[C@@H](O)[C@]1(C)O | 0.78 µg/mL (≈ 0.956 µM) | 0.05 µg/mL (≈ 0.0613 µM) | – | – | 23 mg/kg | –
14 | CC[C@H]1OC(=O)[C@H](C)[C@@H](O[C@H]2C[C@@](C)(OC)[C@@](O)(CN(C)CCO)[C@H](C)O2)[C@H](C)[C@@H](O[C@@H]2O[C@H](C)C[C@H](N(C)C)[C@H]2O)[C@](C)(O)C[C@@H](C)CN[C@H](C)[C@@H](O)[C@]1(C)O | 1.56 µg/mL (≈ 1.9 µM) | 0.1 µg/mL (≈ 0.122 µM) | – | – | 12 mg/kg | –
15 | CC[C@H]1OC(=O)[C@H](C)[C@@H](O[C@H]2C[C@@](C)(OC)[C@@](O)(CN(C)C3CC3)[C@H](C)O2)[C@H](C)[C@@H](O[C@@H]2O[C@H](C)C[C@H](N(C)C)[C@H]2O)[C@](C)(O)C[C@@H](C)CN[C@H](C)[C@@H](O)[C@]1(C)O | 0.78 µg/mL (≈ 0.953 µM) | 0.1 µg/mL (≈ 0.122 µM) | – | – | 17 mg/kg | –
16 | CC[C@H]1OC(=O)[C@H](C)[C@@H](O[C@H]2C[C@@](C)(OC)[C@@](O)(CN3CCOCC3)[C@H](C)O2)[C@H](C)[C@@H](O[C@@H]2O[C@H](C)C[C@H](N(C)C)[C@H]2O)[C@](C)(O)C[C@@H](C)CN[C@H](C)[C@@H](O)[C@]1(C)O | 3.13 µg/mL (≈ 3.75 µM) | 0.2 µg/mL (≈ 0.24 µM) | – | – | 49 mg/kg | –
17 | CC[C@H]1OC(=O)[C@H](C)[C@@H](O[C@H]2C[C@@](C)(OC)[C@@](O)(Cn3ccnc3)[C@H](C)O2)[C@H](C)[C@@H](O[C@@H]2O[C@H](C)C[C@H](N(C)C)[C@H]2O)[C@](C)(O)C[C@@H](C)CN[C@H](C)[C@@H](O)[C@]1(C)O | 3.13 µg/mL (≈ 3.84 µM) | 0.2 µg/mL (≈ 0.245 µM) | – | – | 20 mg/kg | –
